What was measured:
Format in all cases: functional, cell-based
[1] = Cytotoxicity against human MCF cells after 24 hrs by SRB assay
In short: (§1)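 Monolayer cultures kept in RPMI-1640 with 5% heat-inactivated FBS, 2 mM glutamine, penicillin 100 U/mL and streptomycin, at 37 °C in humidified 5% CO₂. Exponentially growing cells were obtained by plating 1.5×10^5 cells/mL and incubating 24 h before treatment. Vehicle controls received DMSO at 0.5%, the maximum used in each assay.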

[2] = Cytotoxicity against human HONE1 cells after 24 hrs by SRB assay; details: HONE1, 24 h; in short: as §1
[3] = system: NUGC; test: Cytotoxicity against human NUGC cells after 24 hrs by SRB assay; in short: as §1
[4] = system: HepG2; test: Cytotoxicity against human HepG2 cells after 24 hrs by SRB assay; details: HepG2, 24 h; in short: as §1
[5] = Cytotoxicity against human DLD1 cells after 24 hrs by SRB assay; details: DLD-1, 24 h; in short: as §1
[6] = Cytotoxicity against human HA22T cells after 24 hrs by SRB assay; in short: as §1
[7] = Cytotoxicity against human WI38 cells after 24 hrs by SRB assay; details: WI-38, 24 h
In short: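 Normal fibroblasts were grown as monolayer in RPMI-1640 with 5% heat-inactivated FBS, 2 mM glutamine, penicillin 100 U/mL and streptomycin, at 37 °C in humidified 5% CO₂. Untreated control cells were exposed to the maximum DMSO vehicle concentration (0.5%) used in each assay.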

SMILES | IC50 [1] [nM] | IC50 [2] [nM] | IC50 [3] [nM] | IC50 [4] [nM] | IC50 [5] [nM] | IC50 [6] [nM] | IC50 [7] [nM]
O=C(Nn1c(S)nnc1-c1ccncc1)c1ccc([N+](=O)[O-])cc1 | 1090 | 2280 | 360 | 89 | 266 | 1110 | –
CC(=O)Nn1c(S)nnc1-c1ccncc1 | 2100 | 1180 | 44 | 53 | 42 | 166 | –
S=C(Nc1ccc(Br)cc1)Nn1c(S)nnc1-c1ccncc1 | 1590 | 1680 | 3290 | 2780 | 3270 | 3200 | 1290
COc1ccc(Nc2nn3c(-c4ccncc4)nnc3s2)cc1 | 215 | 2220 | 56 | 333 | 128 | 282 | –
Clc1ccc(-c2nn3c(-c4ccncc4)nnc3s2)c(Cl)c1 | 3220 | 1170 | 2160 | 2260 | 1190 | 3070 | –
N#CN=C(NCCCCCCOc1ccc(Cl)cc1)Nc1ccncc1 [CHS-828] | 18 | 15 | – | – | – | – | –
Cc1ccc(Nc2nn3c(-c4ccncc4)nnc3s2)cc1 | 120 | 3280 | 540 | 312 | 1380 | 277 | 480
c1ccc(C2=Nn3c(nnc3-c3ccncc3)SC2)cc1 | 80 | 110 | 59 | 469 | 2350 | 122 | –
Clc1ccc(Nc2nn3c(-c4ccncc4)nnc3s2)cc1 | 1260 | 2260 | 1290 | 1980 | 3260 | 3070 | –
Brc1ccc(Nc2nn3c(-c4ccncc4)nnc3s2)cc1 | 229 | 2220 | 136 | 128 | 320 | 782 | –
Clc1ccccc1-c1nn2c(-c3ccncc3)nnc2s1 | 2180 | 1170 | 3220 | 1330 | 2660 | 1260 | –
Cc1nn2c(-c3ccncc3)nnc2s1 | 219 | 1080 | 2190 | 2740 | 3280 | 1720 | 650
COc1ccc(NC(=S)Nn2c(S)nnc2-c2ccncc2)cc1 | 1670 | 2270 | 1820 | 1300 | 2290 | 2370 | –
Clc1ccc(-c2nn3c(-c4ccncc4)nnc3s2)cc1 | 1620 | 488 | 25 | 1230 | 49 | 120 | –
Brc1ccc(C2=Nn3c(nnc3-c3ccncc3)SC2)cc1 | 2270 | 1780 | 2490 | 2290 | 2380 | 2060 | –
c1ccc(-c2nn3c(-c4ccncc4)nnc3s2)cc1 | 1540 | 2430 | 1280 | 1360 | 3360 | 1260 | –
S=C(Nc1ccc(Cl)cc1)Nn1c(S)nnc1-c1ccncc1 | 3230 | 1220 | 2120 | 2020 | 2250 | 2010 | 2190
Cc1ccc(NC(=S)Nn2c(S)nnc2-c2ccncc2)cc1 | 2170 | 1290 | 2770 | 1230 | 2150 | 2380 | –

— ChEMBL document CHEMBL3352138, “Synthesis of novel 1,2,4-triazoles, triazolothiadiazines and triazolothiadiazoles as potential anticancer agents” (Eur J Med Chem, 2014)
